Data as given in ChEMBL document CHEMBL3797028, “Novel S1P1 receptor agonists - Part 4: Alkylaminomethyl substituted aryl head groups” (Eur J Med Chem, 2016).

Experiments:
Rattus norvegicus [1] = species on record: Rattus norvegicus; assay: Intrinsic clearance in rat liver microsomes scaled to body weight; settings: in vitro
Rattus norvegicus [2] = assay: Change in circulating lymphocyte count in Wistar rat at 10 mg/kg administered as single dose through oral gavage after 3 hrs relative to control; format: functional
Outline: (§1)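 Male Wistar rats (RccHan:WIST; n = 6) were given a single oral gavage dose of compound in DMSO plus 7.5% succinylated gelatine (final 5% DMSO). Blood lymphocytes were counted just before dosing and at later timepoints. Percent change was calculated per animal relative to the pre-dose value and compared with a vehicle-treated group, reported as the mean. A ±15% change was treated as baseline, and a reduction of about 60% or more as maximal.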

[3] = molecular target: Sphingosine 1-phosphate receptor 3 (Homo sapiens, UniProt Q99500); assay: Agonist activity at human recombinant S1PR3 expressed in CHO cell membranes assessed as [35S]GTPgammaS binding preincubated for 30 mins followed by [35S]GTPgammaS addition measured after 1 hr by topcount analysis; format: functional
Sphingosine 1-phosphate receptor 3, sequence (Q99500 whole entry): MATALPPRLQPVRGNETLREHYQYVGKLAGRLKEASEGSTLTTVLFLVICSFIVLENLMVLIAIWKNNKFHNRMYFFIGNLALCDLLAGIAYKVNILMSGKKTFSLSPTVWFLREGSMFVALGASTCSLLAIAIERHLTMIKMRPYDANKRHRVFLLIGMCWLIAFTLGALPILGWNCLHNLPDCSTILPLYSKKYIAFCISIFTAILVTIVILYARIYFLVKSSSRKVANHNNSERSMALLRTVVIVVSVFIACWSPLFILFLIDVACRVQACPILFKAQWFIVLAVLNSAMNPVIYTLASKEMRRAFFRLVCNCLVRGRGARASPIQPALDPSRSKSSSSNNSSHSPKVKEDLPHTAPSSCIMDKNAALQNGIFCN
Outline: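 Membranes from CHO cells expressing recombinant human S1P1 or S1P3 were used. Buffer was 20 mM Hepes pH 7.4, 100 mM NaCl, 5 mM MgCl2, 0.1% fatty-acid-free BSA, 2.5% DMSO and 50 pM 35S-GTPgammaS. GDP was […] for S1P3. Compound was preincubated 30 min at rt, then incubated 1 h at rt with 35S-GTPgammaS. Bound label was collected by filtration and counted. Specific binding was taken against 10 uM S1P. EC50 was the 50%-of-specific-binding concentration, reported as the geometric mean of at least three independent duplicate runs.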

Rattus norvegicus [4] = assay: Change in circulating lymphocyte count in Wistar rat at 10 mg/kg administered as single dose through oral gavage after 6 hrs relative to control; format: functional
Outline: as §1

[5] = Apparent oral clearance in Wistar rat plasma at 1 to 10 mg/kg administered through gavage by LC-MS/MS analysis; format: ADME, organism-based
Outline: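 Male Wistar rats received a single oral gavage dose of compound dissolved in DMSO and added to 7.5% succinylated gelatine in water (final 5% DMSO). EDTA plasma was spun at 3000 g for 10 min at 4 °C and analysed by LC-MS/MS after protein precipitation. Oral clearance was estimated from the plasma concentration–time data. In vivo intrinsic clearance used the well-stirred liver model, assuming complete absorption.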

Rattus norvegicus [6] = assay: Change in circulating lymphocyte count in Wistar rat at 10 mg/kg administered as single dose through oral gavage after 24 hrs relative to control; format: functional
Outline: as §1

[7] = Fraction unbound in Wistar rat plasma incubated for 6 hrs by LC-MS/MS based equilibrium dialysis method; format: ADME, cell-free
Outline: (§2)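 Rapid equilibrium dialysis was run on a shaker for 6 h at 37 °C. The donor side held rat plasma (pH 7.2–7.6) or 1 mg/mL rat liver microsomes in phosphate buffer pH 7.4. The receiver side held phosphate buffer pH 7.4. Both sides were measured by LC-MS/MS to give free fraction and recovery.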

[8] = Fraction unbound in Wistar rat liver microsomes incubated for 6 hrs by LC-MS/MS based equilibrium dialysis method; format: ADME
Outline: as §2

[9] = Plasma concentration in Wistar rat at 10 mg/kg administered as single dose through oral gavage after 3 hrs by LC-MS/MS analysis; format: ADME, organism-based
Outline: (§3)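 Single oral gavage dose to male Wistar rats in DMSO/7.5% succinylated gelatine (final 5% DMSO). Blood was drawn into EDTA at the lymphocyte-count timepoints. Plasma was prepared at 3000 g for 10 min at 4 °C and analysed by LC-MS/MS after protein precipitation.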

[10] = Apparent intrinsic clearance in Wistar rat liver microsomes at 1 uM after 2.5 to 15 mins by LC-MS/MS analysis in presence of NADPH; format: ADME; settings: read-out: CLH(app)
Outline: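 Compound at 1 uM starting concentration was depleted by 0.5 mg/mL rat liver microsomes in 100 mM sodium phosphate pH 7.4 at 37 °C, with shaking under air. Reactions were started with an NADPH-regenerating system. Samples were taken at 0, 2.5, 5, 10 and 15 min, quenched in ice-cold methanol and analysed by LC-MS/MS. CLint,app came from first-order decay fitting.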

Liver microsome = assay: Unbound fraction corrected apparent intrinsic clearance in Wistar rat liver microsomes at 1 uM after 2.5 to 15 mins by LC-MS/MS analysis in presence of NADPH; format: ADME
Outline: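 Apparent CLint was measured by microsomal substrate depletion: 1 uM start, 0.5 mg/mL rat liver microsomes, pH 7.4, 37 °C, NADPH-regenerating system, sampling 0–15 min, LC-MS/MS. It was then divided by the unbound microsomal fraction, which was determined by rapid equilibrium dialysis of 1 mg/mL microsomes for 6 h at 37 °C.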

[11] = molecular target: Sphingosine 1-phosphate receptor 1 (Homo sapiens, UniProt P21453); assay: Agonist activity at human recombinant S1PR1 expressed in CHO cell membranes assessed as [35S]GTPgammaS binding preincubated for 30 mins followed by [35S]GTPgammaS addition measured after 1 hr by topcount analysis
Sphingosine 1-phosphate receptor 1, sequence (P21453 whole entry): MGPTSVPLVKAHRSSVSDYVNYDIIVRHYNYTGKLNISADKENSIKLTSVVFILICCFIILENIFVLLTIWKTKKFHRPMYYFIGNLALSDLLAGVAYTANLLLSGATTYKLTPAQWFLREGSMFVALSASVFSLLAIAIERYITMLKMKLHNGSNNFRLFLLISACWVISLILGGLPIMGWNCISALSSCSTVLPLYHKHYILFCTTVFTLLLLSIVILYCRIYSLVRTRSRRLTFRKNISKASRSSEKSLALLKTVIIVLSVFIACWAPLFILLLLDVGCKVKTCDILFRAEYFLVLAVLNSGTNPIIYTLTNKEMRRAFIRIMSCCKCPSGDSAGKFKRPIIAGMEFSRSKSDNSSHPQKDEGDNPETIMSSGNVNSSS

[12] = Selectivity ratio of EC50 for human recombinant S1PR3 expressed in CHO cell membranes to EC50 for human recombinant S1PR1 expressed in CHO cell membranes; format: cell-based
Outline: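 Compound and membranes are pre-incubated 30 min at rt, then incubated 1 h at rt, filtered and counted. EC50 is the concentration giving 50% of S1P-defined specific binding, as the geometric mean of ≥3 independent duplicate runs. Ratio = EC50 S1PR3/EC50 S1PR1.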

[13] = Plasma concentration in Wistar rat at 10 mg/kg administered as single dose through oral gavage after 24 hrs by LC-MS/MS analysis; format: ADME, organism-based
Outline: as §3

[14] = Drug recovery in Wistar rat liver microsomes incubated for 6 hrs by LC-MS/MS based equilibrium dialysis method; format: ADME; settings: read-out: Drug recovery
Outline: as §2

[15] = Distribution coefficient, log D between 1-octonol and phosphate buffer at pH 7; format: physicochemical; settings: 1-octanol/phosphate buffer
Outline: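 Partition was between 1-octanol and phosphate buffer at pH 7.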

[16] = Plasma concentration in Wistar rat at 10 mg/kg administered as single dose through oral gavage after 6 hrs by LC-MS/MS analysis; format: ADME, organism-based
Outline: as §3

| SMILES | CL (Rattus norvegicus [1]) | Activity (Rattus norvegicus [2]) | EC50 [3] | Activity (Rattus norvegicus [4]) | CL/F [5] | Activity (Rattus norvegicus [6]) | fraction unbound at 6 h [7] | fraction unbound at 6 h [8] | concentration at 3 h [9] | microsomal CLint at 1 µM [10] | CL free (Liver microsome) | EC50 [11] | Ratio EC50 [12] | concentration at 24 h [13] | recovery at 6 h [14] | logD [15] | concentration at 6 h [16] |
| --- | --- | --- | --- | --- | --- | --- | --- | --- | --- | --- | --- | --- | --- | --- | --- | --- | --- |
| CCc1cc(-c2noc(-c3cc(C)nc(CN(C)CC(C)C)c3)n2)cc(C)c1OC[C@@H](O)CNC(=O)CO | 1970 mL/min/kg | -80% | 560 nM | -75% | 80 mL/min/kg | 1% | 0.004 | 0.18 | 385 ng/mL | 197 µL/min/mg | 1090 µL/min/mg | 3.2 nM | 175 | < 2 ng/mL | < 80% | 3.8 | 176 ng/mL |
| CCc1cc(-c2nc(-c3cc(C)c(OC[C@@H](O)CNC(=O)CO)c(CC)c3)no2)ccc1CN(C)C |  | -56% | 480 nM | -61% |  | 27% | 0.005 | 0.11 |  | 1010 µL/min/mg | 9200 µL/min/mg | 1.3 nM | 369 |  | < 80% | 3.8 |  |
| CCc1cc(-c2noc(-c3ccc(CN(C)CC(C)C)c(C)c3)n2)cc(C)c1OC[C@@H](O)CNC(=O)CO |  |  | 570 nM |  |  |  | < 0.001 | 0.001 |  | 74 µL/min/mg |  | 13 nM | 44 |  | < 80% | > 4.1 |  |
| CCc1cc(-c2noc(-c3cc(C)cc(CN(C)CC)c3)n2)cc(C)c1OC[C@@H](O)CNC(=O)CO |  | -57% | 1250 nM | -58% |  | 24% | 0.012 | 0.25 |  | > 1250 µL/min/mg | > 5000 µL/min/mg | 3.6 nM | 347 |  | < 80% | 3.4 |  |
| CCc1cc(-c2noc(-c3cc(C)cc(CN(C)C)c3)n2)cc(C)c1OC[C@@H](O)CNC(=O)CO |  | -44% | 2000 nM | -37% |  | 21% | 0.029 | 0.26 |  | > 1250 µL/min/mg | > 4800 µL/min/mg |  |  |  |  | 2.8 |  |
| CCc1cc(-c2noc(-c3ccc(CNC)s3)n2)cc(C)c1OC[C@@H](O)CNC(=O)CO |  |  | > 10000 nM |  |  |  |  |  |  |  |  | 189 nM | > 53 |  |  |  |  |
| CCCCN(C)Cc1cc(C)cc(-c2nc(-c3cc(C)c(OC[C@@H](O)CNC(=O)CO)c(CC)c3)no2)c1 |  | -60% | 425 nM | -57% |  | -6% | < 0.001 | 0.025 |  | 183 µL/min/mg | 7300 µL/min/mg | 2.6 nM | 163 |  | < 80% | > 4.1 |  |
| CCc1cc(-c2noc(-c3sc(CN(C)C)c(C)c3C)n2)cc(C)c1OC[C@@H](O)CNC(=O)CO |  |  | 4400 nM |  |  |  |  |  |  |  |  | 6.4 nM | 687 |  |  |  |  |
| CCc1cc(-c2noc(-c3cc(C)c(CNCC(C)C)s3)n2)cc(C)c1OC[C@@H](O)CNC(=O)CO |  |  | 1400 nM |  |  |  |  |  |  |  |  | 20 nM | 70 |  |  |  |  |
| CCCc1cc(CN(C)CC(C)C)cc(-c2nc(-c3cc(C)c(OC[C@@H](O)CNC(=O)CO)c(CC)c3)no2)c1 |  |  | 3.5 nM |  |  |  |  |  |  |  |  | 2.8 nM | < 2 |  |  |  |  |
| CCc1cc(-c2noc(-c3ccc(C)c(CN(C)CC(C)C)c3)n2)cc(C)c1OC[C@@H](O)CNC(=O)CO |  |  | 1200 nM |  |  |  |  |  |  |  |  | 97 nM | 12 |  |  |  |  |
| CCc1cc(-c2noc(-c3ccc(CNCC(C)C)c(C)c3)n2)cc(C)c1OC[C@@H](O)CNC(=O)CO |  |  | > 10000 nM |  |  |  |  |  |  |  |  | 270 nM | > 37 |  |  |  |  |
| CCc1cc(-c2noc(-c3cc(C)c(CN(C)CCN(C)C)s3)n2)cc(C)c1OC[C@@H](O)CNC(=O)CO |  |  | > 10000 nM |  |  |  |  |  |  |  |  | 155 nM | > 64 |  |  |  |  |
| CCc1cc(-c2noc(-c3cc(C)c(CN(C)C)s3)n2)cc(C)c1OC[C@@H](O)CNC(=O)CO | 14600 mL/min/kg | -64% | 660 nM | -56% | 275 mL/min/kg | 5% | 0.012 | 0.15 | 106 ng/mL | 1220 µL/min/mg | 8100 µL/min/mg |  |  | < 4 ng/mL |  | 3.2 | 31 ng/mL |
